In ChEMBL document CHEMBL1124401, “1-(2,3-Dideoxy-beta-D-glycero-pent-2-enofuranosyl)thymine. A highly potent and selective anti-HIV agent” (J Med Chem, 1989):
Each block holds one compound with its values, some of them ahead of it.

Legend:
[1] = The 90% inhibitory concentration expresses cellular toxicity measured against normal human granulocyte-monocyte cells
[2] = Cellular toxicity was measured in normal human granulocyte-monocyte progenitor cells (CFU-GM); settings: read-out: ID50 (the source's name)
[3] = tested on: CCRF-CEM; test: In vitro antiviral test was performed on HIV(LAV strain) infected CEM cells; format: functional; settings: Homo sapiens, read-out: ID50 (the source's name)
How it was run: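 CEM-F cells infected with about 30 TCID50 of HIV (LAV strain), held 45 min at 37 °C, then given compound at various concentrations in culture medium and incubated 8 days. Virus expression read as p24 gag antigen in culture supernatant by sandwich/enzyme-capture ELISA. ID50 (μM) taken as the dose inhibiting 50% of virus expression.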

[4] = tested on: CCRF-CEM; test: Cellular toxicity measured in CEM cells
[5] = The 50% inhibitory concentration expresses cellular toxicity measured against normal human erythrocyte progenitor cells (BFU-E); settings: read-out: ID50 (the source's name)
[6] = tested on: Human immunodeficiency virus; test: The inhibition of compound was determined by reverse transcriptase assay using RNA as template; format: functional
How it was run: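 HIV reverse transcriptase assay with poly(rA):oligo(dT) as RNA template/primer. Various triphosphate concentrations were tested, and Ki was derived from Dixon plots.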

[7] = tested on: Human immunodeficiency virus; test: The inhibition of compound was determined by reverse transcriptase assay using DNA as template; format: functional
How it was run: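 HIV reverse transcriptase assay (DNA-dependent DNA polymerase activity) with poly(dA):oligo(dT) as DNA template/primer. Various triphosphate concentrations were tested, and Ki was derived from Dixon plots.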

[8] = The 50% inhibitory concentration expresses cellular toxicity measured against normal human granulocyte-monocyte cells
[9] = tested on: CCRF-CEM; test: Cellular toxicity was measured in CEM cells after 8 days by using a [3H]- thymidine uptake assay; format: cell-based; settings: human, 192 h, read-out: TCID50
How it was run: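 Uninfected CEM cells treated with various compound concentrations for 8 days; cytotoxicity read by [3H]thymidine uptake and expressed as 50% tissue culture inhibitory dose (TCID50).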

Compound: Cc1cn([C@H]2C[C@H](N=[N+]=[N-])[C@@H](CO)O2)c(=O)[nH]c1=O [ZIDOVUDINE]
ID90 [1]: 20 µM | CC50 [2]: 1 µM | IC50 [3]: 0.1 µM | CC50 [4]: 29 µM | CC50 [5]: 6.7 µM

Compound: Cc1cn([C@H]2CC[C@@H](COP(=O)(O)OP(=O)(O)OP(=O)(O)O)O2)c(=O)[nH]c1=O
Ki [6]: 0.05 µM | Ki [7]: 84 µM

Compound: Cc1cn([C@H]2C=C[C@@H](COP(=O)(O)OP(=O)(O)OP(=O)(O)O)O2)c(=O)[nH]c1=O [STAVUDINE TRIPHOSPHATE]
Ki [6]: 0.032 µM | Ki [7]: 70 µM

IC50 [3]: 0.15 µM
Compound: Cc1cn([C@H]2C=C[C@@H](CO)O2)c(=O)[nH]c1=O [STAVUDINE]
ID90 [1]: > 100 µM | ID50 [8]: 100 µM | CC50 [9]: 90 µM | CC50 [5]: 10 µM

Compound: Cc1cn([C@H]2C[C@H](N=[N+]=[N-])[C@@H](COP(=O)(O)OP(=O)(O)OP(=O)(O)O)O2)c(=O)[nH]c1=O [ZIDOVUDINE TRIPHOSPHATE]
Ki [6]: 0.007 µM | Ki [7]: 84 µM
